According to ChEMBL document CHEMBL3259808, “Optimization of antitrypanosomatid agents: identification of nonmutagenic drug candidates with in vivo activity” (J Med Chem, 2014):

Experiments:
[1] = system: Trypanosoma cruzi; test: Antitrypanosomal activity against Trypanosoma cruzi Tulahuen 2 epimastigotes assessed as growth inhibition after 5 days; assay type: functional, organism-based
In short: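 Epimastigotes were grown axenically at 28 °C in BHI-tryptose with 5% FBS and seeded from a 5–7 day culture at 1 × 10⁶ cells/mL. Drug from a DMSO stock was added (final DMSO ≤0.4%; the control contained 0.4% DMSO). Duplicates were run. A600 was read at day 5, and % inhibition was calculated relative to day-0 and control readings. IC50 = concentration that halves the absorbance ratio.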

[2] = system: Trypanosoma cruzi; test: Antitrypanosomal activity against Trypanosoma cruzi Sylvio X-10 amastigotes infected in African green monkey Vero cells assessed as eradication of amastigotes after 5 days by Giemsa staining-based assay; assay type: functional, organism-based; conditions: Sylvio X-10, Vero, 120 h
In short: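 VERO cells in RPMI 1640 with 10% hiFCS were allowed to adhere for 24 h at 37 °C in 5% CO₂, then infected with tissue-derived trypomastigotes at 10:1. Free parasites were washed off after 24 h, and cultures were treated at five compound doses (text gives 72 h / 5 days). Cultures were methanol-fixed and Giemsa-stained, and infected cells were counted among 300. Quadruplicates were run in three independent experiments. IC50/IC90 were obtained by sigmoidal regression.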

[3] = Selectivity index, ratio of IC50 for human RBC to IC50 for Trypanosoma cruzi Sylvio X-10 amastigotes
In short: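 Hemolysis: washed human erythrocytes (2% w/v in PBS) incubated 24 h at 37 °C with compound at final 50, 100 and 200 μM. Ten replicates per concentration. Hemoglobin release read at 405 nm against water lysis as 100%; amphotericin B 1.5 μM was the positive control. SI = IC50 red cells / parasite IC50 (Sylvio X-10 amastigotes or Tulahuen 2 epimastigotes).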

[4] = system: Salmonella typhimurium; test: Mutagenic activity in Salmonella typhimurium TA98 at 5 to 400 ug/plate by Ames test; assay type: toxicity, organism-based; conditions: salmonella enterica subsp. enterica serovar typhimurium
In short: (§1)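 Ames plate-incorporation assay with S. typhimurium TA98 in Vogel-Bonner E minimal glucose agar. Toxicity toward the bacteria was checked first. DMSO solutions were run in triplicate at five consecutive third-dilutions, starting at the highest non-toxic dose. Positive controls were 4-nitro-o-phenylenediamine (20.0 μg/plate) and 2-aminofluorene (10.0 μg/plate); DMSO was the negative control. Revertants were counted manually. A compound was called mutagenic when revertants were at least twice the negative control at two or more consecutive doses.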

[5] = system: Salmonella typhimurium; test: Mutagenic activity in Salmonella typhimurium TA98 at 5 to 400 ug/plate by Ames test in presence of mouse liver S9 fraction; assay type: toxicity, organism-based; conditions: salmonella enterica subsp. enterica serovar typhimurium; in short: as §1
[6] = Stability of the compound in aqueous solution assessed as compound remaining at 1 mM at pH 6 after 1 hr by TLC analysis; assay type: physicochemical
In short: (§2)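 DMSO stocks diluted to final 1 mM in KCl·HCl pH 1.0, citrate pH 6.0, Tris·HCl pH 7.4 or borax·HCl pH 9.0 buffer. Incubated 1 h at 37 °C, then ethyl acetate extracts checked by TLC for decomposition products.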

[7] = Stability of the compound in aqueous solution assessed as compound remaining at 1 mM at pH 7.4 after 1 hr by TLC analysis; assay type: physicochemical; in short: as §2
[8] = Stability of the compound in aqueous solution assessed as compound remaining at 1 mM at pH 9 after 1 hr by TLC analysis; assay type: physicochemical; in short: as §2
[9] = system: Trypanosoma cruzi; test: Antitrypanosomal activity against Trypanosoma cruzi Sylvio X-10 amastigotes infected in African green monkey Vero cells assessed as eradication of amastigotes after 72 hrs by Giemsa staining-based assay; conditions: Sylvio X-10, Vero
[10] = Selectivity index, ratio of IC50 for African green monkey Vero cells to IC50 for Trypanosoma cruzi Sylvio X-10 amastigotes; assay type: toxicity, cell-based; conditions: read-out: Ratio IC50
In short: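 VERO cytotoxicity: cells exposed 48 h at 37 °C, 5% CO2 to serial dilutions from a maximum of 2000 μM (DMSO stocks; DMSO <0.1% control); growth inhibition read by MTT at 570 nm. Amastigote IC50: Sylvio X-10-infected VERO cells, five doses, infected cells counted among 300 (Giemsa), quadruplicate, three experiments, sigmoidal fit. SI = IC50 VERO / IC50 amastigote.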

[11] = Trypanosoma cruzi, Tulahuen 2, 120 h

| IC50 [1, 11] [µM] | SMILES | other results |
| --- | --- | --- |
| 14.6 | C=CCn1c(-c2ccc(Cl)cc2)cs/c1=N\N=C\c1ccsc1 | – |
| > 25 | C=CCn1c(-c2ccc(Cl)cc2)cs/c1=N/N=C/c1cccs1 | IC50 [2]: 8 µM |
| > 25 | C=CCn1c(C)cs\c1=N/N=C/C=C/c1ccccc1 | – |
| 6.6 | C=CCNC(=S)N/N=C/C=C/c1ccccc1 | – |
| > 25 | C=CCn1c(C)cs/c1=N\N=C\c1ccco1 | – |
| > 25 | C=CCNC(=S)N/N=C/c1ccsc1 | – |
| > 25 | C=CCn1c(C)cs/c1=N\N=C\c1cccs1 | IC50 [2]: > 25 µM; Stability ([6]; buffer, pH 6, 1 h, 1000 µM): Unstable; Stability ([7]; buffer, pH 7.4, 1 h, 1000 µM): Unstable; Stability ([8]; buffer, pH 9, 1 h, 1000 µM): Unstable; IC90 [9]: > 25 µM |
| > 25 | C=CCn1c(-c2ccccc2)cs/c1=N\N=C\c1ccco1 | – |
| 11 | C=CCNC(=S)N/N=C/c1ccc(Cl)cc1 | – |
| 4 | O=[N+]([O-])c1ccc(/C=N/NC(=S)Nc2ccccc2)s1 | IC50 [2]: 4.1 µM; selectivity ratio [10]: 20 |
| > 25 | C=CCn1c(-c2ccccc2)cs/c1=N/N=C/c1cccs1 | – |
| 11 | S=C(N/N=C/C=C/c1ccco1)Nc1ccccc1 | – |
| > 25 | C=CCNC(=S)N/N=C/c1cc2ccccc2o1 | – |
| 19 | S=C(N/N=C/c1ccccc1)Nc1ccccc1 | – |
| > 25 | C=CCn1c(-c2ccc(Cl)cc2)cs/c1=N\N=C\c1ccc(Cl)cc1 | – |

The remaining lines, values behind:

| SMILES | IC50 [1, 11] [µM] | other results |
| --- | --- | --- |
| C[C@@H]1[C@H](O)[C@@H](C)/C=C/C=C/C=C/C=C/C=C/C=C/C=C/[C@H](O[C@@H]2O[C@H](C)[C@@H](O)[C@H](N)[C@@H]2O)C[C@@H]2O[C@](O)(C[C@@H](O)C[C@@H](O)[C@H](O)CC[C@@H](O)C[C@@H](O)CC(=O)O[C@H]1C)C[C@H](O)[C@H]2C(=O)O [AMPHOTERICIN B] | – | IC50 [2]: 1.1 µM; Ratio IC50 [3]: 10 |
| Br.C=CCn1c(-c2ccc([N+](=O)[O-])cc2)cs\c1=N/N=C/C=C/c1ccco1 | > 25 | Activity [4]: Toxic; Activity [5]: Toxic |
| CC(=O)N(C1=NN(C(C)=O)C(c2cccs2)S1)c1ccccc1 (centres undefined) | > 25 | – |
| O=[N+]([O-])c1ccc(/C=N/N=c2\scc(-c3ccccc3)n2-c2ccccc2)s1 | > 25 | – |
| C=CCn1c(-c2ccc(Cl)cc2)cs\c1=N/N=C/C=C/c1ccc([N+](=O)[O-])s1 | 10 | IC50 [2]: 16.9 µM; IC90 [9]: 25.4 µM |
| C=CCN1C(=O)CS/C1=N\N=C\c1ccc([N+](=O)[O-])s1 | > 25 | IC50 [2]: > 25 µM; IC90 [9]: > 25 µM |
| C=CCN1C(=O)CS\C1=N/N=C/C=C/c1ccco1 | > 25 | – |
| C=CCn1c(-c2ccc([N+](=O)[O-])cc2)cs\c1=N/N=C/C=C/c1cccs1 | > 25 | – |
| C=CCn1c(-c2ccccc2)cs/c1=N\N=C\c1ccc([N+](=O)[O-])s1 | 6 | IC50 [2]: 25 µM; selectivity ratio [10]: 5 |
| C=CCn1c(-c2ccccc2)cs\c1=N/N=C/C=C/c1ccccc1 | > 25 | – |
| O=C1CS/C(=N\N=C\c2ccc([N+](=O)[O-])s2)N1c1ccccc1 (stereo in doubt; 13) | – | IC50 [1]: > 25 µM |
| C=CCn1c(-c2ccccc2)cs/c1=N/N=C/c1ccc([N+](=O)[O-])s1 | 20 | – |
| Cc1cs/c(=N/N=C/C=C/c2ccco2)n1-c1ccccc1 | 25 | – |
| C=CCN1C(=O)CS\C1=N/N=C\C=C\C=C\c1cccs1 | > 25 | – |
| C=CCn1c(-c2ccccc2)cs/c1=N\N=C\c1ccc(S(=O)(=O)O)o1 | > 25 | – |
| C=CCn1c(-c2ccc(Br)cc2)cs\c1=N/N=C/C=C/c1cccs1 | > 25 | – |
| Br.C=CCn1c(-c2ccc(Br)cc2)cs\c1=N/N=C/C=C/c1ccco1 | 2.9 | Activity [4]: Non-toxic; Activity [5]: Non-toxic; remaining at 1 h, 1000 µM ([6]; aqueous solution, pH 6, read-out: Stability): > 95%; remaining at 1 h, 1000 µM ([7]; aqueous solution, pH 7.4, read-out: Stability): > 95%; remaining at 1 h, 1000 µM ([8]; aqueous solution, pH 9, read-out: Stability): > 95% |
